The values that follow come from ChEMBL document CHEMBL4002589, “Tri- and Tetrasubstituted Pyridinylimidazoles as Covalent Inhibitors of c-Jun N-Terminal Kinase 3” (J Med Chem, 2017).

Series [1] is described as follows: Drug metabolism in human liver microsomes at 100 uM preincubated with NADPH regenerating system for 5 mins followed by addition of liver microsomes measured after 190 mins by LC-MS analysis. The series is classed as ADME, microsome. As to conditions: read-out: Drug metabolism. For orientation: Liver microsomes are vesicles of endoplasmic reticulum, rich in cytochrome P450 enzymes.

The target in series [2] is Mitogen-activated protein kinase kinase kinase 20 (Homo sapiens) (UniProt Q9NYL2). Nature of the series: Inhibition of ZAK (unknown origin) assessed as residual activity at 1 uM relative to control. The procedure, abridged: (§1)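 Each inhibitor is tested at a single concentration, 1 µM or 0.5 µM depending on the compound. Results are reported as residual kinase activity.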

Series [3] concerns the target T1, Dual specificity mitogen-activated protein kinase kinase 7 (Homo sapiens) (UniProt O14733).
T1 sequence (whole entry): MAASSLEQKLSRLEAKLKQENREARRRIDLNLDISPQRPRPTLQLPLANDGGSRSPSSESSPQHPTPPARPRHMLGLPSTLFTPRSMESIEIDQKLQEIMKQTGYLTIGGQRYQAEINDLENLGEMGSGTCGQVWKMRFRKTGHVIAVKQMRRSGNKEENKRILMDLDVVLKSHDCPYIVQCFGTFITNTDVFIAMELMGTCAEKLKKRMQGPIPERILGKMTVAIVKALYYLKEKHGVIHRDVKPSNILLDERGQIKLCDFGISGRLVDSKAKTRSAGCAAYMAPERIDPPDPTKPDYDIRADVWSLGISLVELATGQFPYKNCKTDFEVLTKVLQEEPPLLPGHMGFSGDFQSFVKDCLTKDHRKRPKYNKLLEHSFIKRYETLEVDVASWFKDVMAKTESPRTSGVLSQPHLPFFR
Nature of the series: Inhibition of full length human GST-HIS tagged MKK7 expressed in Sf9 cells assessed as residual activity at 1 uM relative to control. Summed up:
as §1

The target in series [4] is T2, Serine/threonine-protein kinase Sgk1 (Homo sapiens) (UniProt O00141).
T2 sequence (whole entry): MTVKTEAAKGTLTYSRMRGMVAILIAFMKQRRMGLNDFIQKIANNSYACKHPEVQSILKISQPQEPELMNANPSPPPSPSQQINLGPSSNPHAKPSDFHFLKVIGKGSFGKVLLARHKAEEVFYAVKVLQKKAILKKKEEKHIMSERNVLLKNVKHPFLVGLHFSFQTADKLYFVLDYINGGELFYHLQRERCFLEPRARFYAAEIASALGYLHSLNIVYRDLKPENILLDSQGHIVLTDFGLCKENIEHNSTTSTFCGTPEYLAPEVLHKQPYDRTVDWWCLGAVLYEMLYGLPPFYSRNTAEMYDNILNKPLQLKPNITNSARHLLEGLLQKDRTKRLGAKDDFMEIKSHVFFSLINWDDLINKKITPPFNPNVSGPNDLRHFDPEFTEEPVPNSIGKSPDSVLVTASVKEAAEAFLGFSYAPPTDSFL
Nature of the series: Inhibition of full length human GST-tagged SGK1 expressed in Sf9 cells assessed as residual activity at 1 uM relative to control. The procedure, abridged: as §1

Series [5] addresses Casein kinase I isoform gamma-2 (Homo sapiens) (UniProt P78368). Nature of the series: Inhibition of CK1 gamma2 (unknown origin) assessed as residual activity at 1 uM relative to control. Summed up:
as §1

The target in series [6] is Serine/threonine-protein kinase 16 (Homo sapiens) (UniProt O75716). Nature of the series: Inhibition of full length human GST-tagged TSF1 expressed in Sf9 cells assessed as residual activity at 1 uM relative to control. The procedure, abridged: as §1
Chain of Serine/threonine-protein kinase 16 (Homo sapiens) (O75716 whole entry, canonical isoform): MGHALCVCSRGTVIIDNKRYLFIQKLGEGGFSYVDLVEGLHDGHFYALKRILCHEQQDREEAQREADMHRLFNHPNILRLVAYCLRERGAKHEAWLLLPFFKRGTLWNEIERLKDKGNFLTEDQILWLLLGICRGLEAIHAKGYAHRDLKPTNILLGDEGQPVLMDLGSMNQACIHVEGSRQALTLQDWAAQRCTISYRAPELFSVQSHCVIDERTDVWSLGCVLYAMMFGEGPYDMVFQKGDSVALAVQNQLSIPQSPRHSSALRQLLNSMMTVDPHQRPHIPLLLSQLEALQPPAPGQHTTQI
For series [7], the target named is Casein kinase I isoform delta (Homo sapiens) (UniProt P48730). Nature of the series: Inhibition of CK1 delta (unknown origin) assessed as residual activity at 1 uM relative to control. The procedure, abridged: as §1
Chain of Casein kinase I isoform delta (Homo sapiens) (P48730 whole entry, looked up, canonical isoform): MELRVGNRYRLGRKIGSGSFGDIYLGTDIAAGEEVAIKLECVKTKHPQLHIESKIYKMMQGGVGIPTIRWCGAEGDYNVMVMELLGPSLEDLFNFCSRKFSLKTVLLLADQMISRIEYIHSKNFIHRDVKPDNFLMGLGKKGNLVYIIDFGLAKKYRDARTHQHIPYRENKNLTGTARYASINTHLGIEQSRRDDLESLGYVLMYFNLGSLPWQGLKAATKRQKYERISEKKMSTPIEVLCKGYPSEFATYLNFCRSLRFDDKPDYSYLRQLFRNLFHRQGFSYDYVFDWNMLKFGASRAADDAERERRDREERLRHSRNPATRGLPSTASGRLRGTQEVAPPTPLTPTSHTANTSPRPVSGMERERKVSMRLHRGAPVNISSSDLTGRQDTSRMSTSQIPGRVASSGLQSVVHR
Series [8] has as its target Mitogen-activated protein kinase kinase kinase 11 (Homo sapiens) (UniProt Q16584). Nature of the series: Inhibition of MAP3K11 (unknown origin) assessed as residual activity at 1 uM relative to control. Summed up: as §1
The target in series [9] is Mitogen-activated protein kinase 14 (Homo sapiens, UniProt Q16539). Nature of the series: Inhibition of GST-His tagged human p38alpha expressed in Escherichia coli assessed as reduction in ATF2 phosphorylation measured after 60 mins by ELISA. Summed up: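 ELISA kinase assays run in parallel for JNK3 and p38α, with 60 min incubation. IC50 values are the mean of three experiments.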
Chain of Mitogen-activated protein kinase 14 (Q16539 whole entry): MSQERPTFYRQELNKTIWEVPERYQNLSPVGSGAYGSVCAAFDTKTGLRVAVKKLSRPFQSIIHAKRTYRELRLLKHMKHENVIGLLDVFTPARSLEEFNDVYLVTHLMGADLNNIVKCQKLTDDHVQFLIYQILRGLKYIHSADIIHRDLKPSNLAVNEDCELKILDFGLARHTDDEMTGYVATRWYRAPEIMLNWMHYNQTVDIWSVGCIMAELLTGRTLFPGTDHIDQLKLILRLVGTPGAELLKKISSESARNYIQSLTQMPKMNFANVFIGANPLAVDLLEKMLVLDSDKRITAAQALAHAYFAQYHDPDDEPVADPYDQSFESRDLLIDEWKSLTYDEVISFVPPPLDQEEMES

Series [10] relates to Mitogen-activated protein kinase 10 (Homo sapiens), P53779 [C154A]. Nature of the series: Covalent binding affinity to JNK3 C154A mutant (unknown origin) at 5 molar excess after 1 hr by LC-muESI-QTOF mass spectrometry. Summed up:
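Intact-protein mass spectrometry with a JNK3 mutant carrying Cys-154→Ala. Inhibitor is incubated with the protein. Unbound and reversibly bound ligand are removed by chromatography and by a high declustering potential before ionization. The protein is then analysed by LC-µESI-QTOF to look for a mass shift from a covalent adduct.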

Series [11] concerns the target Mitogen-activated protein kinase 10 (Homo sapiens, UniProt P53779). Nature of the series: Inhibition of recombinant 6x-His-tagged JNK3 (39 to 402 residues) (unknown origin) expressed in Escherichia coli BL21(DE3) assessed as reduction in ATF2 phosphorylation measured after 50 mins by ELISA. (In general: In an ELISA, binding on a coated surface is turned into a signal by an enzyme label.)

In series [12] the target is Dual specificity protein kinase CLK4 (Homo sapiens) (UniProt Q9HAZ1). Nature of the series: Inhibition of CLK4 (unknown origin) assessed as residual activity at 1 uM relative to control. Summed up: as §1
Chain of Dual specificity protein kinase CLK4 (Homo sapiens) (Q9HAZ1 whole entry, looked up): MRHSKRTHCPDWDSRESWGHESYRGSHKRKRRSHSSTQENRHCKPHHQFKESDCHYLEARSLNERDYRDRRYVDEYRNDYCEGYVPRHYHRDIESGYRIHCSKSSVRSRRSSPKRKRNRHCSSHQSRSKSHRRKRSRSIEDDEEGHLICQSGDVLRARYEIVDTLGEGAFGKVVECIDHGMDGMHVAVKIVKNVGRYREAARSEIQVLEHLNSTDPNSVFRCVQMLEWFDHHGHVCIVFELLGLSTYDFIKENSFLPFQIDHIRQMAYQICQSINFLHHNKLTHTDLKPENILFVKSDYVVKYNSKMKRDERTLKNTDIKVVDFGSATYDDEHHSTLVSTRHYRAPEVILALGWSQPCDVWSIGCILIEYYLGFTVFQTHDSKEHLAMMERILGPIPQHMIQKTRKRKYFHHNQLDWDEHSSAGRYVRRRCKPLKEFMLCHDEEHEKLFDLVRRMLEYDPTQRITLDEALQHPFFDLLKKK
In series [13] the target is Mitogen-activated protein kinase kinase kinase 10 (Homo sapiens) (UniProt Q02779). Nature of the series: Inhibition of MAP3K10 (unknown origin) assessed as residual activity at 1 uM relative to control. The procedure, abridged:
as §1

SMILES strings stand for the structures. Activity calls are given as the source filed them. The rule behind the calls is not given here.

Broadly, the IC50 is the concentration at which inhibition is half-maximal.

Chain of Mitogen-activated protein kinase kinase kinase 10 (Homo sapiens) (Q02779 whole entry, looked up): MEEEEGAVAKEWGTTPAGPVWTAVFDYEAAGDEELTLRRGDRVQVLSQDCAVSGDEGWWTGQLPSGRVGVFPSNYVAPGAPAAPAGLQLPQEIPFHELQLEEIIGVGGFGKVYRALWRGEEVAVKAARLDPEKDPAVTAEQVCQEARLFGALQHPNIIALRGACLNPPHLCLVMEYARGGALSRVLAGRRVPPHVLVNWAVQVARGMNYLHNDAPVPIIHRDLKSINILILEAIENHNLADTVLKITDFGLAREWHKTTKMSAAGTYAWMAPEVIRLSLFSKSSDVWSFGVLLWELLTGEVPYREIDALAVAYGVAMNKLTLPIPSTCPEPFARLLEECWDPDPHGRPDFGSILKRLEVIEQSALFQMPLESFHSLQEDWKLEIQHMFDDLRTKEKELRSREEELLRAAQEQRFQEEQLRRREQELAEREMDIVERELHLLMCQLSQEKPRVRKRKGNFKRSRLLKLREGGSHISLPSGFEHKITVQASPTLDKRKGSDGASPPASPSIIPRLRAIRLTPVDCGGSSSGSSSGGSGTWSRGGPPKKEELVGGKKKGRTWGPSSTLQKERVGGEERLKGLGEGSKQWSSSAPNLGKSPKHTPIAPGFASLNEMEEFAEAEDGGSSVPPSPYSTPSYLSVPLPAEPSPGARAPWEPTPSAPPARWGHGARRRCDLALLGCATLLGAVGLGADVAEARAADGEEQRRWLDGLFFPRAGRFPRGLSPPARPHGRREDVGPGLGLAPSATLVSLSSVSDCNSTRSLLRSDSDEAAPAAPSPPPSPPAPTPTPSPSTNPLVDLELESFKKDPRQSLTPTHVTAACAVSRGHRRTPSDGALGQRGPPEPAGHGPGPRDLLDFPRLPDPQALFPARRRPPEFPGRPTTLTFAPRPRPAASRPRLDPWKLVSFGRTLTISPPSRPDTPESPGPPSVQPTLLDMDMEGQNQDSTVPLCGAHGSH
Chain of Mitogen-activated protein kinase kinase kinase 11 (Homo sapiens) (Q16584 whole entry, looked up): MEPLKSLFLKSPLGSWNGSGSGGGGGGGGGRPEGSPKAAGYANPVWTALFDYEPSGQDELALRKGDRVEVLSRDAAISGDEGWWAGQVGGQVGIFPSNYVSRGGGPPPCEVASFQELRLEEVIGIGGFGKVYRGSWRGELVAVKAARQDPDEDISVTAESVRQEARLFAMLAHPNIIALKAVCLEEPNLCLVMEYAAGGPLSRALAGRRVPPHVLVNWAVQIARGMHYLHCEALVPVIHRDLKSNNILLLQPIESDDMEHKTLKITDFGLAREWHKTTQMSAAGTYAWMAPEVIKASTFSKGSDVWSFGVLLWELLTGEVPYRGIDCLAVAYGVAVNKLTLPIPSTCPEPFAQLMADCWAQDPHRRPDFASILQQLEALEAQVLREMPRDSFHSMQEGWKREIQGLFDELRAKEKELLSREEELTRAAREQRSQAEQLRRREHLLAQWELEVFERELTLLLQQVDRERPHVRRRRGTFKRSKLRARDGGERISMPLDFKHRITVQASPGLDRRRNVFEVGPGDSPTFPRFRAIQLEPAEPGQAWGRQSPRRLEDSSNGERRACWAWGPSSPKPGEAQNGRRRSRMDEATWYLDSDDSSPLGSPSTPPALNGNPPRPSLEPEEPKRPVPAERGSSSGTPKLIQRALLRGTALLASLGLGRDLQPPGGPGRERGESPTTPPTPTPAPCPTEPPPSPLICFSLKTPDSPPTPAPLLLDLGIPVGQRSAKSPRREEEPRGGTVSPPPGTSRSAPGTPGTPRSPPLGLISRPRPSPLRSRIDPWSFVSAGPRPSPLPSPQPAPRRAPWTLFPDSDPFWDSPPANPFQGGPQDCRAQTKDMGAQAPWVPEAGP
Chain of Mitogen-activated protein kinase 10 (Homo sapiens), P53779 [C154A] (P53779 whole entry C154A): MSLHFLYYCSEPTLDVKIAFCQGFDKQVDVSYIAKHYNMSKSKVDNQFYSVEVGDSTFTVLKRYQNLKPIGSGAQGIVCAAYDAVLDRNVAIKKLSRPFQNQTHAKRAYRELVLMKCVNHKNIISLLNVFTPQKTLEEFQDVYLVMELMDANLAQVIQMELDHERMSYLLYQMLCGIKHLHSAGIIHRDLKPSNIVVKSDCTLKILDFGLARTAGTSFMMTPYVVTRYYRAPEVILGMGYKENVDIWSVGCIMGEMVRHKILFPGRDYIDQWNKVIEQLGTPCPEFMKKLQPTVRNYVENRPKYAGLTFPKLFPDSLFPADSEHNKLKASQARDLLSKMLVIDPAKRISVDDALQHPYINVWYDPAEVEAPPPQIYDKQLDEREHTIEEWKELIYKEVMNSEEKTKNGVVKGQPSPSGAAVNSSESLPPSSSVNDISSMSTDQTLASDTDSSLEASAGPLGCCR
Chain of Casein kinase I isoform gamma-2 (Homo sapiens) (P78368 whole entry, looked up, canonical isoform): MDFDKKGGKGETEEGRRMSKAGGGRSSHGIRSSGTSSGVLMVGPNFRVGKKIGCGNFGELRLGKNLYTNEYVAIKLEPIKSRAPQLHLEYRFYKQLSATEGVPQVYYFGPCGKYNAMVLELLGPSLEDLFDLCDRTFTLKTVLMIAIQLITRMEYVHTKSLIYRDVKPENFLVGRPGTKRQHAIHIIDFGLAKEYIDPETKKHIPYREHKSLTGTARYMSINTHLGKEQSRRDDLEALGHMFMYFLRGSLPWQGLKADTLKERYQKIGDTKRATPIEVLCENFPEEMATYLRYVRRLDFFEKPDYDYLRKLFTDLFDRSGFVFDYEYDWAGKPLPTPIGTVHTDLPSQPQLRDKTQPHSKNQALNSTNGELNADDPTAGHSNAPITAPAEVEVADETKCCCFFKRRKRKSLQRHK
Chain of Mitogen-activated protein kinase 10 (P53779 whole entry, the tested form may be a part): as the sequence (P53779 whole entry C154A) above, with A154C counted along it

`C=CC(=O)Nc1cccc(C(=O)Nc2ccc(Nc3cc(-c4[nH]c(SC)nc4C)ccn3)cc2)c1`: the metabolised at 190 min, 100 µM in [1] is 31%. The Activity in [2], in series [3], in [4], in [5], in [6] and in series [7] was 10 to 29% each time. The Activity in series [8], in series [12] and in series [13] was 10 to 29% throughout. Also, the IC50 was determined as 1950 nM in [9] and 2 nM in series [11]. Further, the result in series [10] was inactive.
